Measured values published in ChEMBL document CHEMBL2346497, “Synthesis of novel cognition enhancers with pyrazolo[5,1-c][1,2,4]benzotriazine core acting at γ-aminobutyric acid type A (GABA(A)) receptor” (Bioorg Med Chem, 2013).
pKi: −log10 of the molar value. The source made the active and inactive calls. The calls are words filed in the database; no cut-off is given here.

Tests used:
Rattus norvegicus [1] = assay: Induction of acetylcholine release in Harlan Wistar rat parietal cortex at 10 mg/kg, ip after 60 to 80 mins by microdialysis method; assay type: functional, organism-based; set-up: dose 10 mg/kg
Summary of the method: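 Microdialysis in the parietal cortex of male Wistar rats, with a horizontal tube implanted at AP 0.5 mm and H 2.3 mm from bregma. One day after surgery the tube was perfused with Ringer containing physostigmine. After a 1 h settling period, 20-min fractions were collected into HCl. Drug was given ip in 1% CMC at time 0. ACh was measured by HPLC with electrochemical detection, n = 6 rats.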

[2] = target: GABA A receptor alpha-2/beta-2/gamma-2 (Homo sapiens) (UniProt P47870+P18507+P47869); assay: Displacement of [3H]Ro15-1788 from recombinant GABA-A alpha2beta2gamma2 receptor benzodiazepine binding site (unknown origin) at 10 uM after 1 hr relative to control; assay type: protein-complex assay
Summary of the method: (§1)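 Membranes came from clonal mammalian cell lines expressing α1β2γ2, α2β2γ2 or α5β3γ2 receptors, grown in MEM/EBSS with 10% FCS at 37 °C. Membranes were resuspended in 10 mM potassium phosphate, pH 7.4, with 100 mM KCl. Assays used 1–2 nM [3H]Ro15-1788 and test compound from 10^-9 to 10^-5 M, at least six concentrations. Diazepam at 10^-5 M defined nonspecific binding. Incubation ran 1 h at 4 °C. Single-point % inhibition was measured at 10 µM, and Ki by curve fitting; n = 5, in duplicate.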

[3] = target: T1, GABA-A receptor; alpha-1/beta-2/gamma-2 (Homo sapiens, UniProt P14867+P18507+P47870); assay: Displacement of [3H]Ro15-1788 from recombinant GABA-A alpha1beta2gamma2 receptor benzodiazepine binding site (unknown origin) after 1 hr; assay type: protein-complex assay; summary of the method: as §1
T1 sequence (P14867 whole entry): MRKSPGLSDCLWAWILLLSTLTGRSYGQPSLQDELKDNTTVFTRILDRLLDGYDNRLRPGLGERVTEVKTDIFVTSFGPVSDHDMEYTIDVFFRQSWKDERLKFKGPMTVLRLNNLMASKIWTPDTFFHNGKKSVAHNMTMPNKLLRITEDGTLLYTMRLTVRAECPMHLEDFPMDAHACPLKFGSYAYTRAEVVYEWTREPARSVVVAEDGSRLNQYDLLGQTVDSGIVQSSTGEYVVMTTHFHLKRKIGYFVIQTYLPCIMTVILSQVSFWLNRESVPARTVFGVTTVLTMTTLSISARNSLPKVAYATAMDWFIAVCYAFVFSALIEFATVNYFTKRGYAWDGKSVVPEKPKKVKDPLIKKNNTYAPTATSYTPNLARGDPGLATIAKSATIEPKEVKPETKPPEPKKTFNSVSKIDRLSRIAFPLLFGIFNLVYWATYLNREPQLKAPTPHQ
T1 sequence (P47870 whole entry): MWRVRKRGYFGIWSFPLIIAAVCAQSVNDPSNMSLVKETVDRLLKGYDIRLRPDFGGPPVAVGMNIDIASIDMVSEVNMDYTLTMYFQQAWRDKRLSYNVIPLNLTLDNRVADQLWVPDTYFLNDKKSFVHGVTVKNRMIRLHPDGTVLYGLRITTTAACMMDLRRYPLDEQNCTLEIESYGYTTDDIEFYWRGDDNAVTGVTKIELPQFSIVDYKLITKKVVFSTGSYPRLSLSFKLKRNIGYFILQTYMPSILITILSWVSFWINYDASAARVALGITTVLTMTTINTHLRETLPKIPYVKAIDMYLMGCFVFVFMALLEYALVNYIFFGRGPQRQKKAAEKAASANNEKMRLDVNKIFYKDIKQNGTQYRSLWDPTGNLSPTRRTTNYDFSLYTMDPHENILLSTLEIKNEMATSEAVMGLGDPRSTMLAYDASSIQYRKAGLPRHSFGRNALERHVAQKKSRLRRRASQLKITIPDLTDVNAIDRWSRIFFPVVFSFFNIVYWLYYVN
T1 sequence (P18507 whole entry): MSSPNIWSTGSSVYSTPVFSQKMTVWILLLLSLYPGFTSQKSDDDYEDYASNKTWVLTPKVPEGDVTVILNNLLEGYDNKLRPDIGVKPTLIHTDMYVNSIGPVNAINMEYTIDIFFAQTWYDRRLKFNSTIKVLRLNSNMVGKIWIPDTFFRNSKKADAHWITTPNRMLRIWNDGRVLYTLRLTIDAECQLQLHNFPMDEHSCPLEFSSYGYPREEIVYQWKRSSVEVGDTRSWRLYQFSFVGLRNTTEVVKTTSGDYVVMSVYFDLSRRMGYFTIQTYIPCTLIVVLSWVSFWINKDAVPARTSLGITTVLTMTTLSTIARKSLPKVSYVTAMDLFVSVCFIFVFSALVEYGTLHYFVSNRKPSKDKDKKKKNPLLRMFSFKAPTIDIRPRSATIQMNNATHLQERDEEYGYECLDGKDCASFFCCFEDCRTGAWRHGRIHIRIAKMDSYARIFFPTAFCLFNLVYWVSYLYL

Mus musculus [4] = assay: Neurotoxicity in CD1 albino mouse assessed as decrease in number of falls from rotating rod at 10 mg/kg, po by rota-rod test relative to control; assay type: toxicity, organism-based; set-up: dose 10 mg/kg, route oral; conditions: in vivo, TDE = time-dependent effect
Summary of the method: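 Motor coordination was tested on a rota-rod turning at 24 rpm in male CD-1 mice dosed po in 1% CMC. Falls within 30 s were counted at a pretest and at 15, 30, 45 and 60 min after dosing. Each value is the mean of five mice, compared with CMC-treated controls.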

Mus musculus [5] = assay: Anxiolytic activity in CD1 albino mouse assessed as increase in time spent in illuminated side at 3 to 10 mg/kg, po administered 30 mins prior to testing measured for 5 mins by light-dark box test; assay type: functional, organism-based
Summary of the method: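 Light/dark box: two equal acrylic compartments, one lit by a 60 W lamp, joined by a floor-level opening. Male CD-1 mice were dosed po in 1% CMC 30 min before the test, then placed in the centre of the lit side facing away from the dark side. Over 5 min, transfers and time in the light side were recorded, n = 8 mice per group.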

Rattus norvegicus [6] = assay: Procognitive effect in Harlan Wistar rat assessed as exploring time of familiar rat during social investigatory behaviour at 3 mg/kg, po administered 30 mins prior to testing measured for 5 mins by social learning test (reference value: 27.6 secs); assay type: functional
Rattus norvegicus [7] = assay: Procognitive effect in Harlan Wistar rat assessed as exploring time of familiar rat during social investigatory behaviour at 10 mg/kg, po administered 30 mins prior to testing measured for 5 mins by social learning test (reference value: 27.6 secs); assay type: functional
Rattus norvegicus [8] = assay: Procognitive effect in Harlan Wistar rat assessed as exploring time of familiar rat during social investigatory behaviour at 1 mg/kg, po administered 30 mins prior to testing measured for 5 mins by social learning test (reference value: 27.6 secs); assay type: functional
Mus musculus [9] = assay: Cognitive enhancing effect in CD1 albino mouse assessed as increase in retention latency at 1 to 10 mg/kg, po administered 30 mins prior to testing measured after 24 hrs by passive avoidance test relative to control; assay type: functional, organism-based
Summary of the method: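 Step-through passive avoidance in male CD-1 mice (22–24 g). Test drugs were given po, suspended in 1% carboxymethylcellulose at 10 ml/kg, 30 min before the training session. For the antiamnesic arm, scopolamine 1.5 mg/kg was injected immediately after punishment. Retention latency was compared with CMC-treated controls, n = 10–12 mice per group.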

## Cc1cnn2c1n[n+]([O-])c1ccc(OCc3ccncc3)cc12
Rattus norvegicus [1]
  Activity: Active
[2]
  inhibition: 5%
[3]
  pKi: 7.64
Mus musculus [4]
  Activity: tde
Mus musculus [5]
  Activity: inactive
Rattus norvegicus [6]
  Time: 43.2 s
Rattus norvegicus [7]
  Time: 41.4 s
Rattus norvegicus [8]
  Time: 33.2 s
Mus musculus [9]
  Activity: Active
